For data set [1], the system named is Bel-7402. In words: Cell cycle arrest in human Bel7402 cells assessed as delay in progression of S-phase to G2-phase at 10 nM pre-treated with aphidicolin for 16 hrs followed by compound addition measured up to 24 hrs by propidium iodide staining-based flow cytometric method. It counts as functional. The gist of the method:
(§1)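 Exponentially growing cells synchronized in early S phase with 0.2 μg/mL aphidicolin for 16 h. Cells released into fresh medium with or without compound for set times. Ethanol-fixed, stained with PI/RNase, and cell cycle distribution read by flow cytometry. Representative of three independent experiments.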

The nature of data set [2]: Cytotoxicity against Sprague-Dawley rat primary neuronal cells assessed as reduction in cell viability at 300 nM after 24 hrs by MTT assay. It counts as cell-based. The settings on record: read-out: INH.
The subject of data set [3] is Bel-7402. The data set is described as follows: Induction of DNA damage in human Bel7402 cells assessed as increase in gamma-H2AX levels at 1 to 100 nM after 1 hr by Western blot analysis. The data set is classed as functional, cell-based. The gist of the method: (§2)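 BEL-7402 cells (1.5 × 10⁵ per well, 12-well plates) exposed to compounds for 1 h. Phospho-Chk1 Ser345, phospho-Chk2 Thr68 and γH2AX detected by Western blot. Camptothecin at 1 μM served as the DNA-damage reference.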

Data set [4] is described as follows: Selectivity ratio of IC50 for human MRC9 cells to IC50 for human A549 cells. A digest of the protocol:
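SRB assay: A549 (F-12, 10% FBS) and MRC-5/MRC-9 (EMEM, 10% FBS) treated in triplicate 72 h, fixed with ice-cold 10% TCA, stained with 0.4% SRB in 1% acetic acid, absorbance 540 nm; IC₅₀ by four-parameter logistic fit, mean of ≥3 independent experiments.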

The test system of data set [5] is Bel-7402. The data set is described as follows: Induction of apoptosis in human Bel7402 cells assessed as necrotic cells at 1 nM after 72 hrs by Annexin V/propidium iodide staining based flow cytometric analysis (reference value: 0.38%). The data set is classed as functional.
The test system of data set [6] is SMMC-7721. The data set is described as follows: Cell cycle arrest in human SMMC7721 cells assessed as delay in progression of S-phase to G2-phase at 1 to 10 nM pre-treated with aphidicolin for 16 hrs followed by compound addition measured after 24 hrs by propidium iodide staining-based flow cytometric method. The data set is classed as functional. A digest of the protocol: as §1

For data set [7], the system named is K562/Adr. The data set is described as follows: Effect on P-gp expression in human K562/ADR cells up to 100 nM after 24 hrs by Western blot analysis. It counts as functional, cell-based.
Data set [8] concerns Bel-7402. In words: Induction of apoptosis in human Bel7402 cells assessed as late apoptotic cells at 1 nM after 72 hrs by Annexin V/propidium iodide staining based flow cytometric analysis (reference value: 3.6%). It counts as functional. The gist of the method:
(§3)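 BEL-7402 cells (3 × 10⁵ per well, 6-well plates) exposed for 72 h. Harvested, PBS-washed, resuspended in cold binding buffer with annexin V–FITC and PI, and stained 15 min in the dark at room temperature. Early apoptotic, late apoptotic and necrotic fractions quantified by flow cytometry.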

In data set [9] the test system is Bel-7402. In words: Inhibition of colony formation in human Bel7402 cells after 24 hrs by SRB staining-based plate colony formation assay. The data set is classed as functional, cell-based. A digest of the protocol: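 BEL-7402 cells seeded at 200 per well, treated in triplicate 24 h, washed twice with PBS, then grown 12 days in fresh medium; colonies stained with SRB and those ≥1 mm diameter counted; three independent experiments, mean ± SD.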

Data set [10] relates to K562/Adr. In words: Cell cycle arrest in human K562/ADR cells assessed as delay in progression of S-phase to G2-phase at 1 to 10 nM pre-treated with aphidicolin for 16 hrs followed by compound addition measured up to 24 hrs by propidium iodide staining-based flow cytometric method. The data set is classed as functional.
Data set [11] concerns Bel-7402. In words: Induction of apoptosis in human Bel7402 cells assessed as early apoptotic cells at 1 nM after 72 hrs by Annexin V/propidium iodide staining based flow cytometric analysis (reference value: 3.66%). It counts as functional. A digest of the protocol:
as §3

Data set [12] deals with Bel-7402. The data set is described as follows: Cell cycle arrest in human Bel7402 cells assessed as accumulation in S-phase at 10 nM after 24 hrs by propidium iodide staining-based flow cytometry (reference value: 27.5 +/- 1%). The data set is classed as functional. The gist of the method:
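BEL-7402 cells exposed for 24 h, then fixed in 70% ethanol at −20 °C for ≥1 h. Stained with 50 μg/mL propidium iodide plus 10 μg/mL RNase A for 30 min in the dark at room temperature. DNA content read by flow cytometry on ≥1.0 × 10⁴ cells per sample.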

Data set [13] is described as follows: Antiproliferative activity against human MRC9 cells assessed as reduction in viability after 72 hrs by SRB assay. It counts as cell-based. The settings on record: MRC9, 72 h. The gist of the method:
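Cells seeded and dosed in triplicate for 72 h. Suspension lines (HL-60, K-562, K562/ADR, HL-60/MX2) were read by MTT: 5 mg/mL MTT stock added, 4 h at 37 °C, formazan dissolved in 10% SDS/5% isobutanol/10 mM HCl, A570. Adherent lines were read by SRB: fixed with cold 10% TCA, stained with 0.4% SRB in 1% acetic acid, A540. IC50 from four-parameter logistic fit; mean of ≥3 independent experiments.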

Data set [14] relates to Bel-7402. In words: Induction of apoptosis in human Bel7402 cells assessed as necrotic cells at 10 nM after 72 hrs by Annexin V/propidium iodide staining based flow cytometric analysis (reference value: 0.38%). It counts as functional.
The nature of data set [15]: Growth inhibition of human KB-MDR cells after 8 days by methylene blue-staining based spectrophotometry. It counts as functional. The note with it: 192 h.
Data set [16] has as its system Bel-7402. In words: Induction of DNA damage in human Bel7402 cells assessed as increase in gamma-H2AX levels at 0.1 to 10 uM after 1 hr by Western blot analysis. The data set is classed as functional, cell-based. The gist of the method: as §2
The test system of data set [17] is Bel-7402. In words: Inhibition of DNA synthesis in human Bel7402 cells assessed as BrdU incorporation at 1 uM preincubated for 1 hr followed by BrdU addition for 30 mins by FITC/propidium iodide staining based flow cytometry (reference value: 35.5%). The arrangement: scale not given: the % may be the effect or the level left. It counts as functional. The gist of the method:
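BEL-7402 cells (3 × 10⁵ per well) exposed to compounds 1 h, then labeled with 10 μM BrdU for 30 min; trypsinized, fixed in 70% ethanol at −20 °C ≥1 h, 2 N HCl 20 min, neutralized with 0.1 M borate, stained with anti-BrdU-FITC plus PI 30 min; BrdU-positive cells quantified by flow cytometry; three independent experiments, mean + SD.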

Data set [18] concerns Bel-7402. The data set is described as follows: Induction of apoptosis in human Bel7402 cells assessed as necrotic cells at 1 uM after 72 hrs by Annexin V/propidium iodide staining based flow cytometric analysis (reference value: 0.38%). It counts as functional.
The subject of data set [19] is Bel-7402. The data set is described as follows: Induction of DNA damage in human Bel7402 cells assessed as increase in CHK2 phosphorylation at Thr68 residue at 0.1 to 10 uM after 1 hr by Western blot analysis. It counts as functional, cell-based. The gist of the method: as §2
Data set [20] concerns Bel-7402. In words: Induction of apoptosis in human Bel7402 cells assessed as necrotic cells at 10 uM after 72 hrs by Annexin V/propidium iodide staining based flow cytometric analysis (reference value: 0.38%). The data set is classed as functional.
The subject of data set [21] is Bel-7402. The data set is described as follows: Induction of apoptosis in human Bel7402 cells assessed as viable cells at 1 uM after 72 hrs by Annexin V/propidium iodide staining based flow cytometric analysis (reference value: 92.4%). It counts as functional. The settings on record: Bel-7402, 72 h, read-out: Activity.
The subject of data set [22] is Bel-7402. The data set is described as follows: Induction of apoptosis in human Bel7402 cells assessed as late apoptotic cells at 10 uM after 72 hrs by Annexin V/propidium iodide staining based flow cytometric analysis (reference value: 3.6%). It counts as functional. A digest of the protocol: as §3

SMILES strings stand for the structures. Active and inactive are the calls of the source. The rule behind the calls is not given here.

As to `COc1cc2c3c(c4ccc(O)cc4c2cc1OC)CN1CCCC[C@@H]1C3`, the outcome in [1], in data set [6] and in data set [10] was Active. Besides, the cytotoxicity at 24 h, 0.3 µM in data set [2] was 50%. The outcome in data set [3] and in data set [7] was inactive. Moreover, the “Ratio IC50” value in data set [4] is listed as 3 - 4. Also, the Activity was determined as 0.39% in data set [5]; 2.11% in data set [8]; 3.11% in data set [11]; 50.3% in data set [12]; 0.94% in [14]. The inhibition result in [9] is “Dose-dependent effect”. In addition, the IC50 in data set [13] is 2.2 nM.

As for `COc1cc2c3c(c4cc(OC)c(OC)cc4c2cc1OC)[C@H](O)[C@@H]1CCCN1C3`, it took 30 nM to inhibit growth in data set [15] by half (GI50). The result in [16] and in data set [19] was inactive. For the same compound, the Activity in data set [17] is reported as 8.01%; in data set [18], 0.81%; in data set [20], 1.39%; in data set [22], 11.5%. Further, the viability at 1 µM in data set [21] worked out at 94.7%.

(Values after ChEMBL document CHEMBL4049418, “6-OH-Phenanthroquinolizidine Alkaloid and Its Derivatives Exert Potent Anticancer Activity by Delaying S Phase Progression” (J Med Chem, 2017).)
